pIC50: −log10 of the molar value.
How the values were obtained:
Plasminogen = Plasminogen (Homo sapiens, UniProt P00747); assay: Inhibition of human plasmin
Method in brief: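 Plasmin from human plasma, approx. 5 mU, in Tris pH 7.4, with a 15-min 37 °C inhibitor preincubation. […] Initial rate is read at 405 nm, in duplicate, and IC50 is obtained by four-parameter logistic fitting.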

[1] = target: Tissue-type plasminogen activator (Homo sapiens, UniProt P00750); assay: Inhibition of recombinant tPA
Chain of Tissue-type plasminogen activator (P00750 whole entry): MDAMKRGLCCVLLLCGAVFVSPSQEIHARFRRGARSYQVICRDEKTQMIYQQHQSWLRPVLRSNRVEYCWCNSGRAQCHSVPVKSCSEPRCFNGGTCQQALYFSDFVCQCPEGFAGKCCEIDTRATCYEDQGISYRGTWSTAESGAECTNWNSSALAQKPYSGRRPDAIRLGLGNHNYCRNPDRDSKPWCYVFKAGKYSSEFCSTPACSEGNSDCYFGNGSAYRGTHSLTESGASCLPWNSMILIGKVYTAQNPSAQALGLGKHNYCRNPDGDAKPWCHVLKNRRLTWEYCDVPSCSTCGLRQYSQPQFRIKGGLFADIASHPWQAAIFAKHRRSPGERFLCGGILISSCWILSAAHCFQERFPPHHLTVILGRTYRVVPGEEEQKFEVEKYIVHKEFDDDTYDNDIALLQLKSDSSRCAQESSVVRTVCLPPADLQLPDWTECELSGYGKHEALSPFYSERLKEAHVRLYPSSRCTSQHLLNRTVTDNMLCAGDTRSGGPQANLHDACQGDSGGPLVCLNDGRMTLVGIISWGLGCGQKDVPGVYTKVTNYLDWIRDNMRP
Method in brief: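 Recombinant tPA, approx. 5 mU, in Tris pH 8.3, is preincubated with inhibitor for 15 min at 37 °C. S-2288 is then added at 1.25 mM (Km 1 mM). Absorbance change is read at 405 nm, in duplicate, and IC50 comes from a four-parameter logistic fit.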

Prothrombin = Prothrombin (Homo sapiens, UniProt P00734); assay: Inhibition of human thrombin
Method in brief: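 Thrombin from human plasma, approx. 5 mU, in Tris pH 8.3, with a 15-min 37 °C inhibitor preincubation. […] Initial rate is read at 405 nm, duplicates, and IC50 is obtained by four-parameter logistic fitting.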

[2] = target: T1, Urokinase-type plasminogen activator (Homo sapiens, UniProt P00749); assay: Inhibition of human uPA
Coagulation factor X [3] = target: T2, Coagulation factor X (Bos taurus, UniProt P00743); assay: (§1) Inhibition of bovine F10a at 250 uM
T2 sequence (P00743 41-180 limits assumed): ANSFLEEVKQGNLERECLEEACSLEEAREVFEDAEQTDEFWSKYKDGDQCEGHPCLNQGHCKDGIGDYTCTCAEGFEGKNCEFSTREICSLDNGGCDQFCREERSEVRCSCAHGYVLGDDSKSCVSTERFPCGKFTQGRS
T2 sequence (P00743 234-492 limits assumed): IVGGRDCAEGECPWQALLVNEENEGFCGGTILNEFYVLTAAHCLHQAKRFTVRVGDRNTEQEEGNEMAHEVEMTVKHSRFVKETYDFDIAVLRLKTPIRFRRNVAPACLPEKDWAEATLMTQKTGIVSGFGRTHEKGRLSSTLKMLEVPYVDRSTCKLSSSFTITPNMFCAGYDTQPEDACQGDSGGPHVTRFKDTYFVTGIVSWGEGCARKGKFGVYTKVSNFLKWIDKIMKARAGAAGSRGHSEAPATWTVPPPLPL

Homo sapiens [4] = organism: Homo sapiens; assay: Selectivity index, IC50 for human plasmin/IC50 for human uPA
[5] = Inhibition of bovine trypsin; design: species or system Bos taurus
Method in brief: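 Bovine trypsin, approx. 5 mU, is preincubated with inhibitor for 15 min at 37 °C. BAPNA substrate is then added at 425 µM (Km 1 mM) in Tris pH 8.2. The pNA release rate is read at 405 nm, duplicate wells, and IC50 comes from a four-parameter logistic fit.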

[6] = Selectivity index, IC50 for bovine trypsin/IC50 for human uPA
Homo sapiens [7] = organism: Homo sapiens; assay: Selectivity index, IC50 for recombinant tPA/IC50 for human uPA
[8] = target: Thrombin and urokinase-type plasminogen activator (Homo sapiens) (UniProt P00734+P00749); assay: Selectivity index, IC50 for human thrombin/IC50 for human uPA; type: protein assay
[9] = target: Coagulation factor X (Bos taurus) (UniProt P00743); assay: as §1
Chain of Coagulation factor X (Bos taurus) (P00743 41-180 limits assumed): as the sequence (P00743 41-180 limits assumed) above
Chain of Coagulation factor X (Bos taurus) (P00743 234-492 limits assumed): as the sequence (P00743 234-492 limits assumed) above

[10] = Selectivity index, IC50 for bovine F10a/IC50 for human uPA
Coagulation factor X [11] = target: T2, Coagulation factor X; assay: Inhibition of bovine F10a
[12] = target: T1, Urokinase-type plasminogen activator; assay: Inhibition of mouse uPA; settings: target entry is the homologue from another species

Chain of Plasminogen (P00747 97-580 limits assumed): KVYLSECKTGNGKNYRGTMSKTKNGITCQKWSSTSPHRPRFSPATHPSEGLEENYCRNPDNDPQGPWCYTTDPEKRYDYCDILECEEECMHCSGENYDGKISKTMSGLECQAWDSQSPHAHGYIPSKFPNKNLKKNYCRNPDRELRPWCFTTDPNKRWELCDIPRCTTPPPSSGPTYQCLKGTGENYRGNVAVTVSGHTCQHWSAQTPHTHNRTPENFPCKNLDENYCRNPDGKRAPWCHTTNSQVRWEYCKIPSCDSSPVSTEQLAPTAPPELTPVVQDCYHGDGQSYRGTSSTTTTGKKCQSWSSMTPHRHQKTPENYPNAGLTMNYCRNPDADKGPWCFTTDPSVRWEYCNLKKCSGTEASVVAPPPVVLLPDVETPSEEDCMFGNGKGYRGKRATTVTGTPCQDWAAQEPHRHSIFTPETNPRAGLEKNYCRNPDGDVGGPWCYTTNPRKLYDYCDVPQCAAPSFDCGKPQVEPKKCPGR
Chain of Plasminogen (P00747 581-810 limits assumed): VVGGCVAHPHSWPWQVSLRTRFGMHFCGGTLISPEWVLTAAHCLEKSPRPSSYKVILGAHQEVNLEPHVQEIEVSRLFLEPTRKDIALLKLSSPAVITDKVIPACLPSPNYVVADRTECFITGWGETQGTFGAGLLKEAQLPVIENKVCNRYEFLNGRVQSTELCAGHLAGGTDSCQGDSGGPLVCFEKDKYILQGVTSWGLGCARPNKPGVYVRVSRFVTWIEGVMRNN

Row | SMILES | pIC50 (Plasminogen) | pIC50 [1] | pIC50 (Prothrombin) | pIC50 [2] | pIC50 (Coagulation factor X [3]) | Selectivity index (Homo sapiens [4]) | pIC50 [5] | Selectivity index [6] | Selectivity index (Homo sapiens [7]) | Selectivity index [8] | inhibition [9] [%] | Selectivity index [10] | pIC50 (Coagulation factor X [11]) | pIC50 [12]
1 | C[C@H](NC(=O)[C@@H](CO)NC(=O)c1cccs1)C(=O)NC(Cc1ccc(N=C(N)N)cc1)P(=O)(Oc1ccccc1)Oc1ccccc1 (stereo not given in full) | 5.00 | 4.89 | 4.46 | 8.16 | 3.60 |  |  |  |  |  |  |  |  | 
2 | C[C@H](NC(=O)[C@@H](CO)NS(=O)(=O)c1cccs1)C(=O)NC(Cc1ccc(NC(=N)N)cc1)P(=O)(Oc1ccccc1)Oc1ccccc1 (stereo not given in full) |  |  |  |  |  | 1000 | 7.01 | 65 | 2300 | 2800 | 68 |  |  | 
3 | C[C@H](NC(=O)[C@@H](CO)NS(=O)(=O)Cc1ccccc1)C(=O)NC(Cc1ccc(NC(=N)N)cc1)P(=O)(Oc1ccccc1)Oc1ccccc1 (stereo not given in full) | 7.43 | 6.55 | 6.11 | 8.46 |  | 11 | 6.51 | 90 | 80 | 220 |  | 9400 | 4.48 | 
4 | C[C@H](NC(=O)[C@@H](CO)NS(=O)(=O)c1cccc2ccccc12)C(=O)NC(Cc1ccc(NC(=N)N)cc1)P(=O)(Oc1ccccc1)Oc1ccccc1 (stereo not given in full) |  |  |  |  |  | 155 | 6.55 | 50 | 760 | 1000 |  | 16600 |  | 
5 | C[C@H](NC(=O)[C@@H](CO)NS(=O)(=O)c1cccs1)C(=O)NC(Cc1ccc(N=C(N)N)cc1)P(=O)(Oc1ccccc1)Oc1ccccc1 (stereo not given in full) | 5.81 | 5.47 | 5.37 | 8.82 |  |  |  |  |  |  |  |  |  | 
6 | C[C@H](NC(=O)[C@@H](CO)NS(=O)(=O)c1ccc(C#N)cc1)C(=O)NC(Cc1ccc(N=C(N)N)cc1)P(=O)(Oc1ccccc1)Oc1ccccc1 (stereo not given in full) | 6.05 | 5.18 | 5.12 | 8.21 |  |  |  |  |  |  |  |  |  | 
7 | CC(=O)Nc1ccc(OP(=O)(Oc2ccc(NC(C)=O)cc2)C(Cc2ccc(N=C(N)N)cc2)NC(=O)[C@H](C)NC(=O)[C@@H](CO)NC(=O)OCc2ccccc2)cc1 (stereo not given in full) | 6.05 | 5.19 | 5.82 | 8.17 |  |  |  |  |  |  |  |  |  | 6.39
8 | C[C@H](NC(=O)[C@@H](CO)NS(=O)(=O)c1cccc2ccccc12)C(=O)NC(Cc1ccc(N=C(N)N)cc1)P(=O)(Oc1ccccc1)Oc1ccccc1 (stereo not given in full) | 6.00 | 5.36 | 5.22 | 8.24 |  |  |  |  |  |  |  |  | 4.02 | 
9 | C[C@H](NC(=O)[C@@H](CO)NC(=O)OCc1ccccc1)C(=O)NC(CCCN=C(N)N)P(=O)(Oc1ccccc1)Oc1ccccc1 (stereo not given in full) |  |  |  |  |  | 300 |  |  | 40 | 8 |  | 1100 |  | 
10 | COc1ccc(S(=O)(=O)N[C@H](CO)C(=O)N[C@@H](C)C(=O)NC(Cc2ccc(NC(=N)N)cc2)P(=O)(Oc2ccccc2)Oc2ccccc2)cc1 (stereo not given in full) | 5.77 | 5.37 | 5.78 | 8.24 |  | 293 | 6.44 | 60 | 740 | 288 |  | 19000 | 4.00 | 
11 | Cc1cccc(C(=O)N[C@H](CO)C(=O)N[C@@H](C)C(=O)NC(Cc2ccc(N=C(N)N)cc2)P(=O)(Oc2ccccc2)Oc2ccccc2)c1 (stereo not given in full) | 5.10 | 4.74 | 4.47 | 8.36 |  |  |  |  |  |  |  |  |  | 
12 | C[C@H](NC(=O)[C@@H](CO)NS(=O)(=O)c1ccc(C#N)cc1)C(=O)NC(Cc1ccc(NC(=N)N)cc1)P(=O)(Oc1ccccc1)Oc1ccccc1 (stereo not given in full) |  |  |  |  |  | 145 | 6.36 | 70 | 1100 | 1200 | 53 |  |  | 
13 | C[C@H](NC(=O)[C@@H](CO)NC(=O)c1cccs1)C(=O)NC(Cc1ccc(NC(=N)N)cc1)P(=O)(Oc1ccccc1)Oc1ccccc1 (stereo not given in full) |  |  |  |  |  | 1400 |  | 40 | 1900 | 5000 |  |  |  | 
